One block for each molecule: values may come before it. Active and inactive are the calls of the source. The rule behind the calls is not given here.
How the values were obtained:
HepG2 [1] = test: Inhibition of cell migration in human HepG2 cells incubated for 48 hrs by wound healing assay; format: functional, cell-based
Outline: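 HepG2 seeded at 15×10⁴/well in triplicate overnight. Confluent monolayers scratched with a pipette tip, PBS-washed, medium with 0.3 μM compound added. Wounds photographed at 0, 24, 48, 72 h; wound area measured by image analysis. At least two separate experiments.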

A-375 = test: Cytotoxicity in human A375 cells assessed as reduction in cell viability incubated for 48 hrs by MTT assay; format: functional, cell-based; conditions: A-375, 48 h
Outline: (§1)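 Cells grown at 37°C, 5% CO₂ (HepG2, OVCAR-3, Caov-3 in DMEM + 10% FBS; A549, HeLa, A375, MCF-7 in RPMI 1640 + 10% FBS). Seeded at 4-5×10³/well in triplicate, adhered overnight, exposed to 0.03–300 μM (DMSO <0.1%) for 48 h. MTT added for 4 h, formazan dissolved in DMSO, absorbance read. IC50 from dose–response curves, mean ± SD of at least three independent experiments.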

A549 = test: Cytotoxicity in human A549 cells assessed as reduction in cell viability incubated for 48 hrs by MTT assay; format: functional, cell-based; conditions: A549, 48 h; outline: as §1
HepG2 [2] = test: Induction of apoptosis in human HepG2 cells assessed as increase in cleaved PARP level at 0.03 to 0.3 uM incubated for 48 hrs by Western blot analysis; format: functional, cell-based
Outline: (§2)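 HepG2 cells treated 48 h. Lysates in RIPA buffer with protease/phosphatase inhibitors; 25 μg protein run on SDS-PAGE, transferred to PVDF, blocked in 5% milk/TBST, primary antibodies overnight at 4°C (caspase-3, cleaved caspase-3, cleaved PARP), HRP secondary 1 h at room temperature, ECL detection; densitometry quantified.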

HepG2 [3] = test: Cytotoxicity in human HepG2 cells assessed as reduction in cell viability incubated for 48 hrs by MTT assay; format: functional, cell-based; conditions: HepG2, 48 h; outline: as §1
HepG2 [4] = test: Induction of apoptosis in human HepG2 cells assessed as viable cells level at 0.3 uM incubated for 24 hrs by Annexin V-FITC/PI staining based flow cytometry (reference value: 89.38%); format: functional
HepG2 [5] = test: Induction of apoptosis in human HepG2 cells assessed as increase in cleaved caspase-3 level at 0.03 to 0.3 uM incubated for 48 hrs by Western blot analysis; format: functional, cell-based; outline: as §2
HepG2 [6] = test: Inhibition of mitotic exit in human HepG2 cells assessed as increase in nuclear phosphohistone H3 levels at 0.03 to 0.3 uM incubated for 48 hrs by Western blot analysis relative to control; format: functional, cell-based
Tubulin (Homo sapiens) [7] = molecular target: T1, Tubulin (Homo sapiens) (UniProt P68371+Q9H4B7+P0DPH7+P68366+Q13509+Q71U36+P04350+Q3ZCM7+P07437+P68363+Q9BQE3+Q6PEY2+Q13885+Q9BVA1+Q9BUF5); test: Inhibition of tubulin polymerization in human HepG2 cells assessed as condensed chromosome formation at 0.3 uM incubated for 48 hrs by immunofluorescent staining; format: cell-based
Outline: (§3)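 HepG2 treated 48 h (vehicle 0.1% DMSO; 0.3 μM paclitaxel reference). Fixed in formaldehyde, permeabilized with Triton X-100, BSA-blocked, anti-α-tubulin overnight at 4°C, fluorescent secondary, DAPI counterstain; imaged for microtubule network and chromosome morphology.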

HepG2 [8] = test: Inhibition of cell invasion in human HepG2 cells assessed as retardation of cell penetration through matrigel-coated membranes at 0.3 uM incubated for 48 hrs; format: functional, cell-based
Outline: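 HepG2 cells treated with compound or DMSO seeded in upper Transwell chamber in serum-free medium with Matrigel; complete medium in lower chamber. After 48 h at 37°C, 5% CO₂, invaded cells crystal-violet stained and photographed.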

MCF7 = test: Cytotoxicity in human MCF7 cells assessed as reduction in cell viability incubated for 48 hrs by MTT assay; format: functional, cell-based; conditions: MCF7, 48 h; outline: as §1
[9] = molecular target: T2, Cell division cycle protein 20 homolog (Homo sapiens, UniProt Q12834); test: Binding affinity to CDC20 (unknown origin) by SPR analysis
Outline: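 Recombinant human Cdc20 (>95% pure) coupled by EDC/NHS to an acid-coupling chip; PBS pH 7.4 running buffer. Compounds injected as a gradient dilution series starting at 200 μM, 120-140 s association, 160 s dissociation. Steady-state values plotted against concentration; K_D from a one-to-one / single-site model.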

Caov-3 cell line = test: Cytotoxicity in human Caov3 cells assessed as reduction in cell viability incubated for 48 hrs by MTT assay; format: functional, cell-based; conditions: Caov-3, 48 h; outline: as §1
HepG2 [10] = test: Inhibition of mitotic exit in human HepG2 cells assessed as increase in nuclear phosphohistone H3 levels incubated for 48 hrs by immunofluorescence assay; format: functional, cell-based
Outline: (§4)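 HepG2 seeded at 4×10³/well, overnight adhesion, treated 48 h. Fixed 15 min in 4% formaldehyde, permeabilized with Triton X-100, BSA-blocked, anti-phospho-histone H3 (Ser10) at 4°C overnight, fluorescent anti-rabbit secondary, DAPI counterstain. Fluorescence read relative to DMSO control; PHH3-positive cells counted in random fields as % of total. At least two experiments.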

OVCAR-3 = test: Cytotoxicity in human OVCAR3 cells assessed as reduction in cell viability incubated for 48 hrs by MTT assay; format: functional, cell-based; conditions: OVCAR-3, 48 h; outline: as §1
HepG2 [11] = test: Induction of apoptosis in human HepG2 cells assessed as early apoptotic cells level at 0.3 uM incubated for 24 hrs by Annexin V-FITC/PI staining based flow cytometry (reference value: 4.02%); format: functional
HepG2 [12] = test: Induction of apoptosis in human HepG2 cells assessed as late apoptotic cells level at 0.3 uM incubated for 24 hrs by Annexin V-FITC/PI staining based flow cytometry (reference value: 5.12%); format: functional
Tubulin (Homo sapiens) [13] = molecular target: T1, Tubulin (Homo sapiens); test: Inhibition of tubulin polymerization in human HepG2 cells assessed as disruption of microtubule organization in cytosol at 0.3 uM incubated for 48 hrs by immunofluorescent staining; format: cell-based; outline: as §3
HepG2 [14] = test: Inhibition of mitotic exit in human HepG2 cells assessed as increase in nuclear phosphohistone H3 levels at 100 uM incubated for 48 hrs by immunofluorescence assay relative to control; format: functional; set-up: scale not given: the % may be the effect or the level left; outline: as §4
HepG2 [15] = test: Induction of apoptosis in human HepG2 cells assessed as necrotic cells level at 0.3 uM incubated for 24 hrs by Annexin V-FITC/PI staining based flow cytometry (reference value: 1.48%); format: functional
HeLa = test: Cytotoxicity in human HeLa cells assessed as reduction in cell viability incubated for 48 hrs by MTT assay; format: functional, cell-based; outline: as §1
Tubulin (Sus scrofa) = Tubulin (Sus scrofa) (UniProt P02554+P02550); test: Inhibition of porcine brain tubulin polymerization assessed as reduction in rate and extent of tubulin assembly measured at 37 degC every 30 secs for 60 mins by fluorescence based assay
HepG2 [16] = test: Induction of apoptosis in human HepG2 cells assessed as late apoptotic cells level at 100 uM incubated for 24 hrs by Annexin V-FITC/PI staining based flow cytometry (reference value: 5.12%); format: functional
HepG2 [17] = test: Induction of apoptosis in human HepG2 cells assessed as viable cells level at 100 uM incubated for 24 hrs by Annexin V-FITC/PI staining based flow cytometry (reference value: 89.38%); format: functional
HepG2 [18] = test: Induction of apoptosis in human HepG2 cells assessed as increase in cleaved PARP level at 30 to 100 uM incubated for 48 hrs by Western blot analysis; format: functional, cell-based; outline: as §2
HepG2 [19] = test: Induction of apoptosis in human HepG2 cells assessed as viable cells level at 300 uM incubated for 24 hrs by Annexin V-FITC/PI staining based flow cytometry (reference value: 89.38%); format: functional
HepG2 [20] = test: Induction of apoptosis in human HepG2 cells assessed as increase in cleaved caspase-3 level at 30 to 100 uM incubated for 48 hrs by Western blot analysis; format: functional, cell-based; outline: as §2
HepG2 [21] = test: Induction of apoptosis in human HepG2 cells assessed as necrotic cells level at 100 uM incubated for 24 hrs by Annexin V-FITC/PI staining based flow cytometry (reference value: 1.48%); format: functional
HepG2 [22] = test: Induction of apoptosis in human HepG2 cells assessed as late apoptotic cells level at 300 uM incubated for 24 hrs by Annexin V-FITC/PI staining based flow cytometry (reference value: 5.12%); format: functional
[23] = molecular target: T2, Cell division cycle protein 20 homolog; test: Inhibition of CDC20 in human HepG2 cells assessed as increase in Bim protein levels at 100 uM incubated for 48 hrs by Western blot Analysis; format: cell-based
Outline: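 HepG2 lysates in RIPA buffer with protease/phosphatase inhibitors; 25 μg protein by SDS-PAGE/PVDF, blocked in 5% milk/TBST, primary antibodies overnight at 4°C (Cyclin A2, Cyclin B1, Bim, Aurora A, Skp2), HRP secondary 1 h at room temperature, ECL; bands quantified by densitometry.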

HepG2 [24] = test: Induction of apoptosis in human HepG2 cells assessed as necrotic cells level at 300 uM incubated for 24 hrs by Annexin V-FITC/PI staining based flow cytometry (reference value: 1.48%); format: functional
HepG2 [25] = test: Induction of apoptosis in human HepG2 cells assessed as early apoptotic cells level at 300 uM incubated for 24 hrs by Annexin V-FITC/PI staining based flow cytometry (reference value: 4.02%); format: functional
HepG2 [26] = test: Induction of apoptosis in human HepG2 cells assessed as early apoptotic cells level at 100 uM incubated for 24 hrs by Annexin V-FITC/PI staining based flow cytometry (reference value: 4.02%); format: functional
HepG2 [27] = test: Inhibition of mitotic exit in human HepG2 cells assessed as increase in nuclear phosphohistone H3 levels at 10 to 100 uM incubated for 48 hrs by relative to control

T2 sequence (Q12834 whole entry): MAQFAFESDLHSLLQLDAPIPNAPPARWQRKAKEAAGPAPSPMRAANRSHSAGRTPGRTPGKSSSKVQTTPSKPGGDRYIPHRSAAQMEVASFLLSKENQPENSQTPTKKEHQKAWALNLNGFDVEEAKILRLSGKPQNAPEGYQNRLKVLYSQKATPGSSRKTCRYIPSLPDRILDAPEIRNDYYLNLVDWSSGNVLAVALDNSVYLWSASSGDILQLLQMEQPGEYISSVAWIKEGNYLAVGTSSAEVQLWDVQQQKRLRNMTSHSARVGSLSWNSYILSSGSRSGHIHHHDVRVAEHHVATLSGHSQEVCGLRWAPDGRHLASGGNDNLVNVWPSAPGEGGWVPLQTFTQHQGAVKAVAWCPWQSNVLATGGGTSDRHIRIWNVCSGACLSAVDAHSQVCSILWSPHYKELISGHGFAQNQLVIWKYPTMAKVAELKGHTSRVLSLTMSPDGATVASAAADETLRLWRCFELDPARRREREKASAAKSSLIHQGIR
Chain of Tubulin (Sus scrofa) (P02550 whole entry, looked up): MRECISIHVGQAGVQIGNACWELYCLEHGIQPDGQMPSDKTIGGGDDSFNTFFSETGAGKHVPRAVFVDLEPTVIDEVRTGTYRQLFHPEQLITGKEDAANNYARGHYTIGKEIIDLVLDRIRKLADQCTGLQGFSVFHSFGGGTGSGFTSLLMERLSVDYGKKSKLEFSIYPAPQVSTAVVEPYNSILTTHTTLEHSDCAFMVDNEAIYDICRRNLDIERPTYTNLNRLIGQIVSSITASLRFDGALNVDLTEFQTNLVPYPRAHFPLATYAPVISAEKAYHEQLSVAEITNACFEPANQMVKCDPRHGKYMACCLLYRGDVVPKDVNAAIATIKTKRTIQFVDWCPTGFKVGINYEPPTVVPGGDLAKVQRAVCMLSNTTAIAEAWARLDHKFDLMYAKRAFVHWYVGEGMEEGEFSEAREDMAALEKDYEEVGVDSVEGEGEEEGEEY
Chain of Tubulin (Sus scrofa) (P02554 whole entry, looked up): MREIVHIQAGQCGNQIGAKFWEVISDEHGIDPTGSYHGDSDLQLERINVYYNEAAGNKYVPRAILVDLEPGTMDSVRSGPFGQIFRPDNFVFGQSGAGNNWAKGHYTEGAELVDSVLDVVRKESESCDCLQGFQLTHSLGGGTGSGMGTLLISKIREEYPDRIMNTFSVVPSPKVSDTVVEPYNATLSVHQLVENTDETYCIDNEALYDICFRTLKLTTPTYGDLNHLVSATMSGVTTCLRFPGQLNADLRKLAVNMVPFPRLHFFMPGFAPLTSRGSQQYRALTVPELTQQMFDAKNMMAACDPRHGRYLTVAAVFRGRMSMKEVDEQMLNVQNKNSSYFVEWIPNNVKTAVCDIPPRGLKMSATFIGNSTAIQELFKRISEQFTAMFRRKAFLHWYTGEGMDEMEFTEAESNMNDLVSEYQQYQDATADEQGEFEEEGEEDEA

inhibition (Tubulin (Homo sapiens) [7]): Active | Kd [9]: 119 µM | inhibition (Tubulin (Homo sapiens) [13]): Active | inhibition (Tubulin (Sus scrofa)): Dose-dependent effect
SMILES: Nc1nc(F)nc2c1ncn2C(NC(=O)OCCN1CCOCC1)C(Cl)(Cl)Cl (stereo not drawn)
inhibition (HepG2 [1]): Dose-dependent effect | IC50 (A-375): 0.7 µM | IC50 (A549): 1500 nM | Activity (HepG2 [2]): Active | IC50 (HepG2 [3]): 600 nM | Activity (HepG2 [4]): 57.7% | Activity (HepG2 [5]): Active | Activity (HepG2 [6]): Active | inhibition (HepG2 [8]): Active | IC50 (MCF7): 200 nM | IC50 (Caov-3 cell line): 1500 nM | Activity (HepG2 [10]): Dose-dependent effect | IC50 (OVCAR-3): 1700 nM | Activity (HepG2 [11]): 37.35% | Activity (HepG2 [12]): 4.71% | Activity (HepG2 [14]): 10% | Activity (HepG2 [15]): 0.24% | IC50 (HeLa): 0.3 µM

Kd [9]: 123 µM | inhibition [23]: Active
SMILES: Cc1ncc([N+](=O)[O-])n1CCOC(=O)NC(Nc1ncccn1)C(Cl)(Cl)Cl (stereo not drawn)
Activity (HepG2 [16]): 6.85% | IC50 (A-375): 193 µM | IC50 (A549): > 300000 nM | Activity (HepG2 [17]): 82.91% | IC50 (HepG2 [3]): > 300000 nM | Activity (HepG2 [18]): Active | Activity (HepG2 [19]): 6.82% | IC50 (MCF7): > 300000 nM | Activity (HepG2 [20]): Active | IC50 (Caov-3 cell line): > 300000 nM | Activity (HepG2 [10]): Dose-dependent effect | Activity (HepG2 [21]): 2.39% | Activity (HepG2 [22]): 30.02% | IC50 (OVCAR-3): > 300000 nM | Activity (HepG2 [24]): 0.73% | Activity (HepG2 [25]): 62.43% | Activity (HepG2 [26]): 7.85% | IC50 (HeLa): 221 µM | fold change (FC) (HepG2 [27]): 2.2
